ChEMBL document CHEMBL1949557, “Discovery of INCB3284, a Potent, Selective, and Orally Bioavailable hCCR2 Antagonist” (ACS Med Chem Lett, 2011)

Columns and labels:
[1] = target: T1, C-C chemokine receptor type 2 (Homo sapiens, UniProt P41597); experiment: Displacement of [125I]MCP1 from CCR2 in human PBMC at 1 uM after 30 mins by gamma counter
Target sequence in this assay (P41597 whole entry, looked up): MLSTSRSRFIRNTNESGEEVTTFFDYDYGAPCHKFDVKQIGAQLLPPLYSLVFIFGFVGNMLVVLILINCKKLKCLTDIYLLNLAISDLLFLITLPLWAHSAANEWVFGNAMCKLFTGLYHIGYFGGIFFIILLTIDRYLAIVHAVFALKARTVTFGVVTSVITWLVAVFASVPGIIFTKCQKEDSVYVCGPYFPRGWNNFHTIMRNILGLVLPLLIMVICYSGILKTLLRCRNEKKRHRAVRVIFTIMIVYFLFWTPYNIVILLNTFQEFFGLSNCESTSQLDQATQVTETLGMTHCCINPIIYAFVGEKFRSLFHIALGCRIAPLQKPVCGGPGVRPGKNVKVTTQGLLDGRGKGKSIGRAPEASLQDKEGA

[2] = target: T1, C-C chemokine receptor type 2; experiment: Displacement of [125I]MCP1 from CCR2 in human PBMC after 30 mins by gamma counter
Target sequence in this assay (P41597 whole entry): as the sequence (P41597 whole entry, looked up) above

Mus musculus = experiment: Dose normalized AUC in mouse at 10 mg/kg, po; type: ADME, organism-based; parameters: dose 10 mg/kg, route oral; conditions: in vivo
Summary of the method: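 Mouse oral PK screen by cassette dosing at 10 mg/kg, three animals per cassette. AUC is dose-normalized.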

[3] = target: C-C chemokine receptor type 2 (Mus musculus, UniProt P51683); experiment: Displacement of [125I]MCP1 from mouse CCR2 after 30 mins by gamma counter
Sequence of C-C chemokine receptor type 2 (Mus musculus, UniProt P51683) (P51683 whole entry): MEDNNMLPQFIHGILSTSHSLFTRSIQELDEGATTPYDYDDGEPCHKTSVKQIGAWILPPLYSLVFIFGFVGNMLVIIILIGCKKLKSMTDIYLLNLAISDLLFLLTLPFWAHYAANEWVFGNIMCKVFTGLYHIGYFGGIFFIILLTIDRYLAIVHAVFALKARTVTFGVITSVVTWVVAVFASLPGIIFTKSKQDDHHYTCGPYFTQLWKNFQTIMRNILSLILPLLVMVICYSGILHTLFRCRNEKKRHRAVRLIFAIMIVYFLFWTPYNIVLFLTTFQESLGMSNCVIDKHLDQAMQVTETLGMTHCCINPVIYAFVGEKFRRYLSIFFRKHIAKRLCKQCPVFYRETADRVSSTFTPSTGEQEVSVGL

For `CCOc1ccc([C@]2(O)CC[C@@H](N3CC[C@@H](NC(=O)CNC(=O)c4cccc(C(F)(F)F)c4)C3)CC2)cn1`, the inhibition [1] was < 50%.
For `Cc1ccc([C@]2(O)CC[C@H](N3CC[C@@H](NC(=O)CNC(=O)c4cccc(C(F)(F)F)c4)C3)CC2)cn1`, the IC50 [2] was 2.4 nM and the AUC/dose (Mus musculus) was 127 nM·h.
Work on `O=C(CNC(=O)c1cccc(C(F)(F)F)c1)N[C@@H]1CCN([C@H]2CC[C@@](O)(c3ccnnc3)CC2)C1` yielded an IC50 [2] of 4.9 nM and an AUC/dose (Mus musculus) of 80 nM·h.
Compound `CCOc1ccc([C@]2(O)CC[C@H](N3CC[C@@H](NC(=O)CNC(=O)c4cccc(C(F)(F)F)c4)C3)CC2)cn1` has an IC50 [2] of 3.2 nM and an AUC/dose (Mus musculus) of 287 nM·h.
With `O=C(CNC(=O)c1cccc(C(F)(F)F)c1)N[C@@H]1CCN([C@H]2CC[C@](O)(c3cnccn3)CC2)C1` the inhibition [1] was < 50%.
`O=C(CNC(=O)c1cccc(C(F)(F)F)c1)N[C@@H]1CCN([C@H]2CC[C@](O)(c3ncccn3)CC2)C1` was tested, and the inhibition [1] was < 50%.
For `O=C(CNC(=O)c1cccc(C(F)(F)F)c1)N[C@@H]1CCN([C@H]2CC[C@](O)(c3cccnn3)CC2)C1`, the inhibition [1] was < 50%.
In the case of `O=C(CNC(=O)c1cccc(C(F)(F)F)c1)N[C@@H]1CCN([C@H]2CC[C@](O)(c3ccncc3)CC2)C1` (mixture of isomers), the inhibition [1] is reported as < 50%.
`O=C(CNC(=O)c1cccc(C(F)(F)F)c1)N[C@@H]1CCN([C@H]2CC[C@@](O)(c3ccncn3)CC2)C1` gave an IC50 [2] of 7.8 nM and an AUC/dose (Mus musculus) of 930 nM·h.
`O=C(CNC(=O)c1cccc(C(F)(F)F)c1)N[C@@H]1CCN([C@H]2CC[C@@](O)(c3cccnc3)CC2)C1` was tested, and the IC50 [2] was 2.6 nM and the AUC/dose (Mus musculus) was 50 nM·h.
`O=C(CNC(=O)c1cccc(C(F)(F)F)c1)N[C@@H]1CCN([C@H]2CC[C@](O)(c3cncnc3)CC2)C1` was tested, and the inhibition [1] was < 50%.
For `O=C(CNC(=O)c1cccc(C(F)(F)F)c1)N[C@@H]1CCN([C@H]2CC[C@](O)(c3cccnc3)CC2)C1`, the inhibition [1] was < 50%.
With `Cc1ccc([C@]2(O)CC[C@H](N3CC[C@H](NC(=O)CNC(=O)c4cccc(C(F)(F)F)c4)C3)CC2)cc1` the IC50 [2] was > 1000 nM.
Compound `O=C(CNC(=O)c1cccc(C(F)(F)F)c1)N[C@@H]1CCN([C@H]2CC[C@@](O)(c3ccccn3)CC2)C1` has an IC50 [2] of 3.2 nM and an AUC/dose (Mus musculus) of 2812 nM·h.
`O=C(CNC(=O)c1cccc(C(F)(F)F)c1)N[C@@H]1CCN([C@H]2CC[C@](O)(c3ccnnc3)CC2)C1` was tested, and the inhibition [1] was < 50%.
For `O=C(CNC(=O)c1cccc(C(F)(F)F)c1)N[C@@H]1CCN([C@H]2CC[C@@](O)(c3cncnc3)CC2)C1`, the IC50 [2] was 14 nM.
For `O=C(CNC(=O)c1cccc(C(F)(F)F)c1)N[C@@H]1CCN([C@H]2CC[C@](O)(c3ccccn3)CC2)C1`, the inhibition [1] was < 50%.
Work on `O=C(CNC(=O)c1cccc(C(F)(F)F)c1)N[C@@H]1CCN([C@H]2CC[C@@](O)(c3ccncc3)CC2)C1` yielded an IC50 [2] of 4.3 nM and an AUC/dose (Mus musculus) of 100 nM·h.
`COc1ccc([C@]2(O)CC[C@@H](N3CC[C@@H](NC(=O)CNC(=O)c4cccc(C(F)(F)F)c4)C3)CC2)cn1` was tested, and the inhibition [1] was < 50%.
With `O=C(CNC(=O)c1cccc(C(F)(F)F)c1)N[C@@H]1CCN([C@H]2CC[C@](O)(c3ccncn3)CC2)C1` the inhibition [1] was < 50%.
`Cc1ccc([C@]2(O)CC[C@@H](N3CC[C@@H](NC(=O)CNC(=O)c4cccc(C(F)(F)F)c4)C3)CC2)cn1` was tested, and the inhibition [1] was < 50%.
`O=C(CNC(=O)c1cccc(C(F)(F)F)c1)N[C@@H]1CCN([C@H]2CC[C@@](O)(c3cnccn3)CC2)C1` gave an IC50 [2] of 10.9 nM and an AUC/dose (Mus musculus) of 1550 nM·h.
With `O=C(CNC(=O)c1cccc(C(F)(F)F)c1)N[C@@H]1CCN([C@H]2CC[C@@](O)(c3ncccn3)CC2)C1` the IC50 [2] was 10.3 nM and the AUC/dose (Mus musculus) was 1442 nM·h.
For `Cc1ccc([C@]2(O)CC[C@H](N3CC[C@@H](NC(=O)CNC(=O)c4cccc(C(F)(F)F)c4)C3)CC2)cc1`, the IC50 [2] was 1 nM and the IC50 [3] was 18 nM.
For `O=C(CNC(=O)c1cccc(C(F)(F)F)c1)N[C@@H]1CCN([C@H]2CC[C@@](O)(c3cccnn3)CC2)C1`, the IC50 [2] was 7.3 nM and the AUC/dose (Mus musculus) was 155 nM·h.
